Source: PubChem
A selection: hits, their analogues and other compounds. The true share with any hit is near 2.3%.
TRPC4 block: inhibitors of mouse TRPC4 channel | B-score at 10 µM | Q9QUQ5 | actives 0.39% (n = 300,000) | HEK293 TRPC4beta/mu-opioid, DAMGO-evoked Fluo4 calcium flux; stronger effect = lower value;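 active means B-score over 3 SD under the library average, no early fluorescence shift, positive overall ratio signal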
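Material: HEK293 cells with stable TRPC4beta plus mu-opioid receptor expression; probe or stimulus: DAMGO in two steps, submaximal then maximal; technique: Fluo4 calcium fluorescence by kinetic imaging, 5 s 1 Hz baseline; measure: integrated fluorescence ratio relative to baseline, converted to per-well B score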
TRPC4 potent: allosterically enhances the mouse TRPC4 cation channel | HEK293 TRPC4beta/mu-opioid, DAMGO EC20, Fluo-4 Ca2+ flux; stronger effect = higher value | B-score at 10 µM | actives 0.42% (n = 310,000);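 active means B-score of calcium response area above 5 SD of library B-scores, with initial fluorescence ratio within 5 SD of library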;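 further: B-score of integrated fluorescence ratio over time as area under calcium response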
Yeast superoxide: yeast age-related superoxide inhibition as caloric restriction mimetic. S. cerevisiae aged cells, superoxide DHE fluorescence; stronger effect = lower value. superoxide response (% of plate mean), % at 10 µM. actives 0.18% (n = 330,000). AID 2690;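 active means superoxide response under a set limit, about three screen SD below normal, cut at about 65% in these data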;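 further: yeast aged for seven days with compound at 30 °C before DHE staining; 100% = average MFI of all compound-treated wells on the plate with controls excluded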
TRPC6 act: activators of mouse TRPC6 channel. Q61143. HEK293-TRPC6 membrane potential dye fluorescence; stronger effect = higher value. B-score at 10 µM. actives 0.13% (n = 310,000). AID 2550;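 active means B-score of the integrated fluorescence ratio above library mean plus 3 SD, and starting fluorescence ratio within library mean plus 5 SD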;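 further: higher score means more depolarization so channel activation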
Target sequence (Q61143 whole entry, looked up): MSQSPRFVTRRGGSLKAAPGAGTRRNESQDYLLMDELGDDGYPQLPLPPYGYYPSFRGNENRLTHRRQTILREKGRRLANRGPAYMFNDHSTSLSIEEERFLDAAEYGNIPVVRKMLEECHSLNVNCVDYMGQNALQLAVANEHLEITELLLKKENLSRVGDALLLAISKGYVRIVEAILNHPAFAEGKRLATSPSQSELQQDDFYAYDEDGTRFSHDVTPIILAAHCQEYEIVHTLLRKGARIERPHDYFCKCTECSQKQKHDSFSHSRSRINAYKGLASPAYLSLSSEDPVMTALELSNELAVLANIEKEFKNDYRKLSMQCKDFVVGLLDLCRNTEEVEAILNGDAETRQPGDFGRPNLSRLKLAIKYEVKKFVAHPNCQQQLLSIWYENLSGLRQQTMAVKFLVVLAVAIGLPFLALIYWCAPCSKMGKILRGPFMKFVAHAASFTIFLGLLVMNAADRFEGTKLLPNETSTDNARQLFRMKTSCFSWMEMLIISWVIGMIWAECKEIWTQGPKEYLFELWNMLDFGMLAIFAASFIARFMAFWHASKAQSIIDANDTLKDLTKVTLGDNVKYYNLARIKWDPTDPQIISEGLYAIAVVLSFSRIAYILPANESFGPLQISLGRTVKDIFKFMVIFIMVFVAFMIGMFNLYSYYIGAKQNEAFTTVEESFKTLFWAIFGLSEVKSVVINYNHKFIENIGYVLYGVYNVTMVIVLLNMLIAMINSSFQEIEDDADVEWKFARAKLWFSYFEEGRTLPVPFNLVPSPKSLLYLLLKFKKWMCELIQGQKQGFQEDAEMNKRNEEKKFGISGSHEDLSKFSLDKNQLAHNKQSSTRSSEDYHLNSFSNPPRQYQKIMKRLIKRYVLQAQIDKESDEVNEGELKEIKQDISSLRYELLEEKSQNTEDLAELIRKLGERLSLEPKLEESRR
TRPC4 act: opens the mouse TRPC4 cation channel. actives 0.49% (n = 310,000). AID 2237. B-score at 10 µM. HEK293 TRPC4beta/mu-opioid, Fluo4 calcium fluorescence; stronger effect = higher value. Q9QUQ5;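 active means B-score above 5 SD of library B-scores, and initial fluorescence ratio not above library mean plus 5 SD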;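 further: positive B-score marks a calcium rise read as TRPC4 activation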
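Assay system: HEK293 stable line with TRPC4beta plus mu-opioid receptor. Times: dye 45 min RT, read 110 s. Measured by: kinetic Fluo4 calcium fluorescence. Measure: B score of integrated ratio. Controls: assay buffer as low control, maximal DAMGO as high control.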
TRPC6 inhibitor: blocks the mouse TRPC6 cation channel; Q61143; HEK293-TRPC6, membrane potential dye, ACh-evoked depolarization; stronger effect = lower value; B-score at 10 µM; actives 1.1% (n = 310,000);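 active means B-score under library mean minus 3 SD, initial fluorescence not abnormally high, positive integrated signal ratio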;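 further: B-score derived from integrated fluorescence ratio over the kinetic read; more negative B-score means stronger inhibition of depolarization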
TRPC4 spec 2: mouse TRPC4 off-target activity of TRPC6 inhibitors, second screen; shares compounds with TRPC6 inhibitor; HEK293 TRPC4/MOR, membrane potential dye fluorescence; channel activated by saturating DAMGO dose; inhibition, % at 10 µM; actives 42% (n = 920); AID 2776;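 active means compounds whose fluorescence signal differed from control wells by over 3 SD, either direction, in both duplicate plates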
TRPC4 spec: selectivity of TRPC6 inhibitors: effect on mouse TRPC4. HEK293 TRPC4/mu-opioid, membrane potential fluorescence. AID 2777. shares compounds with TRPC6 inhibitor. activity change, negative = inhibition, % at 10 µM. actives 61% (n = 920);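 active means rise or fall in signal beyond 3 SD of buffer-only wells in both replicate plates, either sign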;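 further: integrated kinetic ratio of fluorescence range over baseline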
HEK293 MPD ctr 2-1: parental HEK293 nonspecific activity of TRPC6 inhibitors, second screen | shares compounds with TRPC6 inhibitor | actives 31% (n = 920) | signal change vs control, % at 10 µM | parental HEK293 membrane potential dye fluorescence; maximal acetylcholine challenge after compound addition;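 active means membrane potential signal moving either way by over 3 SD of the maximum-effect control, in both duplicate plates, meaning non-specific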
HEK293 MPD ctr-1: parental HEK293 nonspecific activity of TRPC6 inhibitors | shares compounds with TRPC6 inhibitor | parental HEK293 membrane potential dye fluorescence | membrane potential signal change, % at 10 µM | actives 60% (n = 920);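 active means membrane potential signal shifting up or down by more than 3 SD of buffer-only wells, on both duplicate plates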
HEK293 MPD ctr-2: checks TRPC6 modulator effects in parental HEK293 cells | shares compounds with TRPC6 inhibitor | membrane potential dye fluorescence | membrane potential signal change, % at 10 µM | actives 51% (n = 2,400) | AID 488924;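 active means membrane potential signal moves up or down beyond 5 SD from buffer-only wells, on both duplicate plates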
HEK293 MPD ctr 2-2: second counter-screen for TRPC6 modulators: effect in parental HEK293 cells. shares compounds with TRPC6 inhibitor. membrane potential dye fluorescence; after compound, maximal acetylcholine stimulation. inhibition, % at 10 µM. actives 14% (n = 2,400). AID 488926;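 active means membrane potential signal drops by more than 5 SD from the mean control signal, in both duplicate plates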;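 further: plate controls were acetylcholine ECmax control wells for no effect and buffer only wells for full effect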
TRPC4 ctr mod: mouse TRPC4 off-target activity of TRPC6 modulators; AID 488927; percent change from control (negative = decrease, positive = increase), % at 10 µM; actives 69% (n = 2,400); HEK293 TRPC4/mu-opioid, membrane potential fluorescence; shares compounds with TRPC6 inhibitor;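 active means membrane potential signal moved up or down beyond 5 SD of buffer control wells, in both duplicate plates, actives on both sides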;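 further: plate controls were assay buffer wells for no effect and DAMGO maximal-effect wells for full effect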
TRPC4/MOR inh 2: second check of whether TRPC6 modulators also affect mouse TRPC4; AID 488928; actives 55% (n = 2,400); inhibition, % at 10 µM; HEK293 TRPC4/mu-opioid, membrane potential dye fluorescence; stimulated with maximal-effect DAMGO; shares compounds with TRPC6 inhibitor;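 active means drop in membrane potential signal beyond 5 SD of the control wells in both duplicate plates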;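 further: TRPC4 counter screen for TRPC6 hits run under conditions tuned for TRPC6 not TRPC4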
TRPC6 inh conf: confirmation of mouse TRPC6 inhibitors; shares compounds with TRPC6 inhibitor; actives 43% (n = 3,300); HEK293-TRPC6, membrane potential dye, ACh-evoked depolarization; AID 488960; inhibition, % at 10 µM;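 active means fluorescence ratio falls more than 5 SD below the full-stimulation control mean, in both duplicate runs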;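 further: integrated fluorescence ratio of peak minus minimum over baseline after agonist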
TRPC6 act confirm: mouse TRPC6 activator confirmation; actives 11% (n = 2,800); AID 488961; activation, % at 10 µM; shares compounds with TRPC6 inhibitor; HEK293-TRPC6 membrane potential dye fluorescence, FDSS;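 active means ratio signal rise beyond 5 SD above unstimulated control wells' mean, seen in both duplicate runs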;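 further: plate controls were buffer EC0 wells for no effect and acetylcholine ECmax response for full effect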
* hit, by the source's call; i = inactive; nt = no result shown.

SMILES | TRPC4 block | TRPC4 potent | Yeast superoxide | TRPC6 act | TRPC4 act | TRPC6 inhibitor | HEK293 MPD ctr-2 | HEK293 MPD ctr 2-2 | TRPC4 ctr mod | TRPC4/MOR inh 2 | TRPC6 inh conf | TRPC6 act confirm | others
CCOC(=O)c1c(N2C(=O)CC(Sc3ccccc3C(=O)O)C2=O)sc2c1CCCC2 (stereo not given) | i | i | 95.4 | 17.7* | i | i | 147.0%* | i | 8.0%* | i | i | 120.0%*
CC(C(=O)Nc1ccccc1-c1ccccc1)N1CCN(C(=O)c2ccccc2)CC1 (stereo not given) | i | i | 93.0 | i | i | i | nt | nt | nt | nt | nt | nt
O=C(CN1CCN(C(c2ccccc2)c2ccccc2)CC1)NCc1ccccc1 | i | i | 98.2 | i | i | -5.49* | i | i | i | i | i | i
COCCn1nnnc1C(c1cc2cccc(C)c2[nH]c1=O)N1CCN(c2ccccc2F)CC1 (stereo not given) | i | i | 105.0 | i | i | i | nt | nt | nt | nt | nt | nt
Cc1ccc(CNc2ccc3c(c2)nc(C)n3C)cc1 | i | i | 97.7 | i | i | -8.06* | nt | nt | nt | nt | 66.0%* | i | TRPC4 spec 2=50.5%*;TRPC4 spec=-14.6%*;HEK293 MPD ctr 2-1=i;HEK293 MPD ctr-1=-175.5%*
OCCNC(=S)Nc1ccc(Cl)c(Cl)c1 | i | i | 104.4 | i | i | i | nt | nt | nt | nt | nt | nt
Cc1cc(=O)n2nc(N3CCCC(C(=O)N4CCc5ccccc54)C3)sc2n1 (stereo not given) | i | i | 100.8 | i | i | -8.73* | nt | nt | nt | nt | i | i | TRPC4 spec 2=i;TRPC4 spec=i;HEK293 MPD ctr 2-1=i;HEK293 MPD ctr-1=i
COc1cc2sc3cc(NCC[C@@H]4CCCN4C)ccc3c(=O)c2cc1OC | nt | nt | 97.2 | nt | nt | nt | nt | nt | nt | nt | nt | nt
N=c1c(C(=O)NCC2CCCO2)cc2c(=O)n3ccccc3nc2n1C1CCCCC1 (stereo not given) | i | i | 130.4 | i | i | -5.43* | -100.0%* | i | -23.5%* | i | i | i
COc1ccc2ccccc2c1CNCc1ccc(C)cc1 | i | i | 100.4 | i | i | -8* | nt | nt | nt | nt | 61.9%* | nt | TRPC4 spec 2=50.5%*;TRPC4 spec=51.8%*;HEK293 MPD ctr 2-1=i;HEK293 MPD ctr-1=22.0%*
CCOC(=O)N1CCC(NC2CCCCCCC2)CC1 | i | i | 97.2 | i | i | -8.48* | nt | nt | nt | nt | i | nt | TRPC4 spec 2=i;TRPC4 spec=i;HEK293 MPD ctr 2-1=i;HEK293 MPD ctr-1=3.0%*
Cc1cc(OCC(=O)Nc2ccc(N3CCN(C)CC3)cc2)ccc1Cl | -6* | i | 104.8 | i | i | -5.14* | i | i | 29.5%* | 52.0%* | i | i
C=CC[C@H]1Cc2c(cccc2[N+](=O)[O-])[C@H](CC=C)N1 | i | i | 96.6 | i | i | i | nt | nt | nt | nt | nt | nt
O=C(Nc1cccc(S(=O)(=O)N2CCCCC2)c1)c1c2c(nc3ccccc13)CCN(Cc1ccccc1)C2 | i | i | 83.9 | i | i | -5.35* | i | i | i | i | i | i
Cc1cccn2c(=O)c3cc(C(=O)NCc4ccco4)c(=N)n(C4CCCCC4)c3nc12 | i | i | 121.9 | i | i | -6.76* | -160.5%* | i | -38.5%* | 34.0%* | i | i
CCOc1ccc2nc(C)cc(Nc3ccc(N4CCOCC4)cc3)c2c1 | i | i | 107.6 | i | i | i | nt | nt | nt | nt | nt | nt
COc1ccc(NC2c3ccccc3C(=O)N2c2cccnc2)cc1Cl (stereo not given) | i | i | 106.0 | i | i | i | nt | nt | nt | nt | nt | nt
CC(C(=O)Nc1ccc([N+](=O)[O-])cc1)N1CCN(C/C=C/c2ccccc2)CC1 (stereo not given) | i | i | 109.4 | i | i | -5.98* | i | i | i | 54.0%* | i | i
COC(=O)c1ccc2[nH]c(CO)c(-c3ccccc3)c2c1 | i | i | 113.5 | i | i | i | nt | nt | nt | nt | nt | nt
COc1cc(OC)c2ccc(=O)oc2c1C(CCN1CCCC(C)C1)c1ccc(N(C)C)cc1 (stereo not given) | i | i | 87.8 | i | i | -5.72* | -112.5%* | i | -26.0%* | 70.0%* | 49.0%* | i
O=C(/C=C/c1ccccc1)C1=C(O)C(=O)N(CCO)C1c1ccccc1[N+](=O)[O-] (stereo not given) | i | i | 101.0 | 12.7* | i | i | 119.5%* | i | 16.5%* | i | i | 62.0%*
Cc1cc(=O)oc2c(C)c(OCC(=O)NCCCN3CCCC3=O)ccc12 | i | i | 86.5 | i | i | -5.15* | -192.0%* | i | -27.5%* | i | i | i
COc1ccc(-n2c(-c3ccccc3)c[n+]3c2CCC3)cc1 | i | i | 92.4 | i | i | -5.42* | -104.0%* | i | -17.5%* | i | 39.5%* | i
COc1ccc(CCNC(=O)CN2C(=O)NC3(CCCCC3)C2=O)cc1 | nt | nt | 101.2 | nt | nt | nt | nt | nt | nt | nt | nt | nt
COc1cc(/C=C2/C(=O)NN(c3cccc(C)c3)C2=O)cc([N+](=O)[O-])c1O | i | i | 96.0 | i | i | i | nt | nt | nt | nt | nt | nt
